Hits are enriched below; roughly 1.6% of the tested compounds scored in any of these assays.
PPC-1+TRAIL kill: kills PPC-1 cancer cells in the presence of TRAIL; PPC-1 cells + TRAIL, ATPLite viability luminescence; cell killing (% activity), % at 4 µM or 5 µM; hit rate 0.41% among 220,000; AID 1443;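 active = cell killing above 50% in the first pass at 4 µM, then a duplicate retest at 5 µM averaging 50% or more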;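 note: plate controls were cells with TRAIL plus DMSO for no effect and medium-only wells lacking cells for full effect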
FLuc stim CS: firefly luciferase counter-screen for stimulation assays; P08659; ATPlite luciferase biochemical, luminescence, 10 min; 0 = ATP-free wells, 1 = DMSO control; activation factor at 10 µM; 200,000 tested, under 10 active;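 active = luciferase activation factor, scaled between plate controls, of at least 2 with compound at 10 µM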
Target sequence (P08659 whole entry, looked up): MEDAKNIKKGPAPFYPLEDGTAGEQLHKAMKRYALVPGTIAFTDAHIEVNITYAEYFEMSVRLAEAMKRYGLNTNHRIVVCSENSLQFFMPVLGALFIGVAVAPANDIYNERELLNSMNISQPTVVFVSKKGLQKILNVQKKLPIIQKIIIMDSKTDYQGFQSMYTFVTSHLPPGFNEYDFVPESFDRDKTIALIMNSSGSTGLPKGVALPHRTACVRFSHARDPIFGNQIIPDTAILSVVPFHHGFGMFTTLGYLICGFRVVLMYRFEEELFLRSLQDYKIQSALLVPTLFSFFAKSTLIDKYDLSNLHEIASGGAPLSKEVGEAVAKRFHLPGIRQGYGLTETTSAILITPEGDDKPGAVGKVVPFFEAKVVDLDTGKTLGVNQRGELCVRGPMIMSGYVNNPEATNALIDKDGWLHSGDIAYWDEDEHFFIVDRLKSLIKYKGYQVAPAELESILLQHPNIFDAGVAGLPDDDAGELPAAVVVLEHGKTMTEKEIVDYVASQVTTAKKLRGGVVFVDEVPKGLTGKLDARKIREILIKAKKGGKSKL
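Material: Luciferase/luciferin reagent mix; Doses: test compounds dosed from 2 mM stocks in 100% DMSO; Schedule: 10 min incubation after luciferase reagent addition, room temperature; Measured by: luminescence from luciferase reaction; Read-out: luminescence gain marking luciferase activators.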
C8 TRAIL sens: sensitizes caspase-8 expressing cells to TRAIL; NB7+C8 cells + TRAIL, ATPlite viability luminescence; inhibition (viability loss, TRAIL sensitization), % at 10 µM; hit rate 1% among 360,000;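 active = compounds causing at least 50% loss of cell viability in the single-dose screen, relative to plate controls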
FLuc inhib CS: inhibits firefly luciferase, flagging false hits in luciferase inhibition screens. inhibition, % at 10 µM. AID 1006. ATPLite firefly luciferase biochemical luminescence, 10 min. P08659. hit rate 1.5% among 200,000;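 active = inhibition above about 50% when tested at 10 µM, limit read from the data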
The depositor's hits bear a star; nt = no result given.

SMILES	PPC-1+TRAIL kill	FLuc stim CS	C8 TRAIL sens	FLuc inhib CS
CCCc1ccc(NC(=O)C2CCN(c3cnccn3)CC2)cc1	nt	nt	2	nt
Cc1ccc(Nc2nnc(SCC(=O)Nc3cccc(S(=O)(=O)NC4=NCCCCC4)c3)s2)cc1	16	0.5	37	47
O=C(N/N=C/c1ccc2c(c1)OCO2)c1cc(-c2ccccc2Cl)nc2ccccc12	-1	1	-9	-1
COc1ccc(C2Nc3ccccc3NC3=C2C(=O)CC(C)(C)C3)c(OC)c1OC (configuration not stated)	nt	nt	3	nt
O=C(NCCOc1ccccc1)c1ccc2c(c1)OCO2	27	0.5	24	51*
C/C(=N\NC(=O)c1ccc2c(c1)OCO2)c1ccco1	37	0.2	52*	82*
Cc1ccccc1Nc1nc(N)nc(CCl)n1	14	nt	91*	nt
Cc1cccc(Nc2nc(N)nc(CCl)n2)c1	14	nt	90*	nt
COc1ccc(C2CC2/C(C)=N/OC(=O)c2ccc(F)cc2)cc1 (configuration not stated)	-1	1	5	2
CCOC(=O)N1CCN(C(=O)CSc2ccc(-c3ccc(OC)cc3)nn2)CC1	32	0.4	20	58*
O=C(NCC1CCCO1)c1cc(-c2ccc(Cl)cc2Cl)on1 (configuration not stated)	45	0.3	45	71*
COc1nc(C)ccc1-c1noc(-c2ccccn2)n1	31	0.3	47	69*
COC(=O)c1sc2nc(C)cc(C)c2c1N	34	1	0	4
CC1=CC(=C2C(=O)c3ccccc3C2=O)C=C(C)O1	14	1	26	2
O=C(/C=C/c1ccco1)c1ccc(O)cc1	2	0.5	nt	49
N/C(=N\OC(=O)c1ccc(F)cc1)c1nonc1N	-7	0.5	4	49
CCC(=O)Nc1cccc(C(=O)OCC(=O)c2ccccc2Cl)c1	-3	0.7	-5	31
Cc1nn(C)c(C)c1S(=O)(=O)N1CCC(C(=O)NC2CCCCC2)CC1	6	1	12	-4
COc1ccc(-c2cc(C(=O)c3c(N)n(C)c(=O)n(C)c3=O)c3ccccc3n2)cc1	77*	nt	81*	nt
O=C(COC(=O)c1ccccc1)c1ccc(Br)cc1	15	0.4	3	56*
CCN1CCN(c2ccc(S(=O)(=O)N3CCCCC3)cc2NC(=O)/C=C/c2ccc(OC(F)F)cc2)CC1	nt	nt	56*	nt
COc1ccc2oc(C(=O)N3CCc4ccccc43)c(C)c2c1	nt	nt	82*	nt
Cc1[nH]n(-c2ccccc2)c(=O)c1/C=N/NC(=O)c1cccc([N+](=O)[O-])c1	7	0.5	54*	49
COCCNC(=O)C1(C)CCCN(Cc2cc(-c3ccccc3)nn2C)C1 (configuration not stated)	nt	nt	-11	nt
O=C(N/N=C/c1ccc(N2CCOCC2)cc1)c1ccccn1	21	nt	37	nt
SMILES	PPC-1+TRAIL kill	FLuc stim CS	C8 TRAIL sens	FLuc inhib CS
Cc1ccc(S(=O)(=O)N2CCC(C(=O)OC(C)C(=O)NCc3ccccc3)CC2)cc1C (configuration not stated)	nt	nt	1	nt
COc1ccccc1NC(=O)C1Cc2ccccc2CN1C(=O)c1ccco1 (configuration not stated)	nt	nt	-25	nt
CC(C)C[C@H](NC(=O)c1nc[nH]c1C(=O)NCCCCCNC(=O)OC(C)(C)C)C(=O)OC(C)(C)C	28	1	26	0
O=C(O)c1ccc(NC(=S)NC(=O)c2ccc(-c3ccccc3)cc2)cc1	8	0.7	11	29
COc1ccc(OC)c(N/C(C)=C/C(=O)c2ccncc2)c1	nt	nt	-22	nt
Cc1ccc2nc(/C(C#N)=C\c3ccc(N4CCOCC4)o3)[nH]c2c1	15	0.4	32	62*
COc1ccc(NC(=O)c2c(N)no[n+]2[O-])cc1	25	1	4	-2
O=C(NC1CCCCC1)C(c1ccco1)N(C(=O)c1csnn1)c1ccccc1 (configuration not stated)	nt	nt	-14	nt
CCn1c(CC(=O)Nc2ccc(F)cc2)nnc1SCC(=O)N1CCOCC1	nt	nt	-3	nt
COc1cc2ccccc2cc1C(=O)NCC(c1cccs1)N(C)C (configuration not stated)	22	0.4	35	64*
Fc1ccc(/C=C/c2nnc(-c3cccs3)o2)cc1	13	0.7	20	28
O=C(NC1CCCc2c1cnn2-c1ccc(F)cc1F)c1cnccn1 (configuration not stated)	-2	1	12	0
CC1=C(SCc2ccccc2)C(=O)c2ccccc2C1=O	nt	nt	51*	nt
O=Cc1s/c(=N\S(=O)(=O)c2ccccc2)n(CCCCl)c1Cl	26	1.1	61*	-6
O=C(NC(=S)Nc1ccc(Br)cn1)c1cncc(Br)c1	1	0.6	16	42
CCOC(=O)N1CCN(C(=O)CNS(=O)(=O)c2c(C)cc(C)cc2C)CC1	nt	nt	-16	nt
COc1cccc(C2=NNC(=NCc3ccccc3)SC2)c1	16	0.9	1	13
Cn1c(/C=C/c2ccc([N+](=O)[O-])o2)nc2ccccc2c1=O	7	1	51*	-5
CCc1ccc(CNCc2ccc(F)cc2)cc1	66*	1.1	2	-9
CN(CC(=O)NC1CC1)S(=O)(=O)c1ccc(Br)cc1	nt	nt	-8	nt
c1ccc2c(c1)nc(CN1CCOCC1)n1c3ccccc3nc21	21	1	23	-4
CC1(C)CC[C@]2(C(=O)n3ccnc3)CC[C@]3(C)[C@H](C(=O)C=C4[C@@]5(C)C=C(C#N)C(=O)C(C)(C)[C@@H]5CC[C@]43C)[C@@H]2C1	nt	nt	88*	nt
CCC(=O)Nc1ccc(C(=O)OCc2ccccc2)cc1	9	1	2	-3
CC(C)n1c(/C=C/c2ccccc2)nc2ccccc21	33	0.3	52*	70*
Cc1ccc2c(c1)C(=NC1CCCCC1)c1cc3ccccc3nc1-2	14	0.9	64*	7
SMILES	PPC-1+TRAIL kill	FLuc stim CS	C8 TRAIL sens	FLuc inhib CS
c1ccc(-c2cn3nc(-c4ccccc4)sc3n2)cc1	nt	nt	85*	nt
Cc1c(NC(=O)Cc2ccccc2)cccc1C(=O)NN1C(=O)c2ccccc2C1=O	-13	1	1	-4
COc1ccc(OCC(=O)Nc2cccc(OC)c2)cc1	27	0.9	-2	15
Clc1ccccc1Nc1nnc(-c2ccncc2)s1	64*	0.2	60*	82*
CCc1nc(N)nc(N)c1-c1ccc(Cl)c([N+](=O)[O-])c1	nt	nt	80*	nt
COc1ccc(-c2ccc(SCC(=O)Nc3cccc(C(C)=O)c3)nn2)cc1OC	25	0.4	26	61*
CCCN1C=CC(=C2C(=O)c3ccccc3C2=O)C=C1	26	0	91*	97*
CCOC(=O)c1ccccc1N/C=C/C(=O)c1ccccc1	nt	nt	13	nt
Cc1cc(C)n2nc(C(=O)Nc3ccc4c(c3)CCC4)nc2n1	29	0.5	26	52*
COC(=O)[C@]12CCCCC=C1N(Cc1ccc(Cl)cc1Cl)C(=O)[C@H](CC(=O)NCCC(C)C)C2	nt	nt	18	nt
CCOC(=O)C(C)Sc1nnc(NC(=O)c2ccc3c(c2)OCO3)s1 (configuration not stated)	12	0.9	16	12
CCN(CC)C(=O)c1cc2c(=O)c3cc(F)ccc3oc2nc1C	3	1.1	-4	-9
Oc1ccc(Cl)cc1CNC1CCCCC1	nt	nt	-7	nt
CC(=O)c1cccc(NC(=O)C2Cc3c(-c4cccc(C(C)=O)c4)ccnc3O2)c1 (configuration not stated)	nt	nt	13	nt
C[C@@]12C(=O)OC(=O)[C@]1(C)C1CCC2O1	nt	nt	65*	nt
Cc1cccc(NC(=S)NNC(=O)c2csc(C(C)C)c2)c1	23	0.5	20	54*
Oc1ccc(/C=N/Nc2nc(-c3cccnc3)nc3ccccc23)c(O)c1	16	nt	55*	nt
O=C(Nc1nc(=O)c2ccccc2s1)c1ccc(Cl)cc1	29	0.6	67*	43
Clc1ccc(-c2cn3nc4c(nc3n2)CCCC4)cc1	4	0.4	29	59*
COc1ccc2c(c1OC)C(=O)N1c3ccccc3COC21 (configuration not stated)	25	0.3	47	72*

Assay outcomes: PubChem BioAssay, Sanford-Burnham Center for Chemical Genomics
